The values below come from PMC7877830 (Clinical and Translational Science, 2020).

Several values for one entry are separate records, joined by “and”; a condition that tells them apart may be missing. Identical values can stand only once. Like-named read-outs stand apart in the source and are kept apart here.

In data set [1] the test system is OATP1B3. To be noted: read-out: Km for OATP1B3; cited from earlier work.
Data set [2] deals with OATP1B1/1B3. To be noted: n = 56; across different ethnicities; cited from earlier work.
For data set [3], the system named is OATP1B1. To be noted: read-out: Km for OATP1B1; cited from earlier work.
Data set [4] deals with OATP1B1/1B3. The data set is classed as in vivo, human. To be noted: for AUC0–16 of endogenous biomarker / AUC0–48 of endogenous biomarker / Cmax of endogenous biomarker: geometric mean (mean, %CV); for AUC0–16 ratio relative to baseline / AUC0–48 ratio relative to baseline / Cmax ratio relative to baseline: point estimate (90% CI). Put shortly: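 Healthy volunteers in a crossover each got a single fasting 300/120 mg dose of formulation A, B or C. Plasma (K2EDTA, stored −20 °C) drawn predose and up to 48 h. Cmax, AUC0–16 and AUC0–48 derived noncompartmentally by linear trapezoid. Predose level served as baseline; baseline AUC = baseline concentration × interval. Ratios to baseline given with 90% CI; mixed model compared A or B with C.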

Data set [5] deals with OATP1B3. Particulars: as per the FDA guidance; unbound concentration in hepatic portal vein; cited from earlier work.
The test system of data set [6] is OATP1B1. To be noted: as per the FDA guidance; unbound concentration in hepatic portal vein; cited from earlier work.
For data set [7] the following is noted: cited from earlier work.
The conditions of data set [8]: cited from earlier work. This is another data set of the same source.
Data set [9] is classed as in vivo, human. Particulars: for AUC(0-t) / Cmax: human, plasma, oral; for Cmax: geometric mean (mean, %CV), healthy subjects. In outline:
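Phase I single-dose complete crossover in healthy subjects, randomised to two test formulations and a reference formulation. Dosed 300/120 mg fasting in the morning, with at least 5 days washout; subjects confined ~4 days on standardized meals. Plasma (K2EDTA, stored −20 °C) sampled predose to 48 h and extracted liquid-liquid with deuterated internal standards. Calibration ~0.200–100 ng/mL; high range ~85.0–10,000 (GLE) or ~85.0–1,050 ng/mL (PIB). Noncompartmental, linear-trapezoidal analysis; BLQ set to zero.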

Data set [10] relates to OATP1B1. Particulars: read-out: OATP1B1 IC50, cited from earlier work.
Data set [11] concerns OATP1B3. Particulars: read-out: OATP1B3 IC50; in vitro; cited from earlier work.
For data set [12] the following is noted: cited from earlier work. This is another data set of the same source.
Setting [13] is: after GLE/PIB 300/120 mg Formulation A.
[14] abbreviates: after GLE/PIB 300/120 mg Formulation B.
Where [15] appears, read: after GLE/PIB 300/120 mg Formulation C.
Where [16] appears, read: AUC0–16, geometric mean (mean, %CV), GLE/PIB 300/120 mg Formulation A.
Where [17] appears, read: AUC0–16, geometric mean (mean, %CV), GLE/PIB 300/120 mg Formulation B.
The mark [18] stands for this setting: AUC0–16, geometric mean (mean, %CV), GLE/PIB 300/120 mg Formulation C.
Where [19] appears, read: AUC0–48, geometric mean (mean, %CV), GLE/PIB 300/120 mg Formulation A.
[20] abbreviates: AUC0–48, geometric mean (mean, %CV), GLE/PIB 300/120 mg Formulation B.
Where [21] appears, read: AUC0–48, geometric mean (mean, %CV), GLE/PIB 300/120 mg Formulation C.
Where [22] appears, read: single dose GLE/PIB 300/120 mg Formulation A, fasting.
The mark [23] stands for this setting: single dose GLE/PIB 300/120 mg Formulation B, fasting.
The mark [24] stands for this setting: single dose GLE/PIB 300/120 mg Formulation C (reference), fasting.

Broadly, the Km is the concentration of substrate that gives half-maximal velocity. For `CC1=C(CCC(=O)O)c2cc3nc(cc4[nH]c(cc5[nH]c(cc1n2)c(CCC(=O)O)c5C)c(CCC(=O)O)c4C)C(CCC(=O)O)=C3C` [CP‐I, coproporphyrin (CP)‐I], the Km in the data set with OATP1B3 [1] is 3.95 µM. Besides, the “baseline plasma concentration, previously reported range” value in the data set on OATP1B1/1B3 [2] is 0.5 to 1.5 nM. For the same compound, the Km in the data set on OATP1B1 [3] is 0.13 µM. Moreover, in the data set on OATP1B1/1B3 [4] (setting [13]), the “AUC0–16 of endogenous biomarker” value is 8.98 (9.10, 16) ng·h/mL; the “AUC0–48 of endogenous biomarker” value is recorded as 25.4 (25.6, 12) ng·h/mL; the “Cmax of endogenous biomarker” value is 0.726 (0.740, 21) ng/mL; the “AUC0–16 ratio relative to baseline” value is reported as 0.97 (0.89 to 1.06). In addition, in the data set with OATP1B1/1B3 [4] (setting [13]), the “AUC0–48 ratio relative to baseline” value was 0.91 (0.85 to 0.97) and the “Cmax ratio relative to baseline” value was 1.25 (1.12 to 1.41). In addition, in the data set with OATP1B1/1B3 [4] (setting [14]), the “AUC0–16 of endogenous biomarker” value was 11.7 (11.9, 23) ng·h/mL; the “AUC0–48 of endogenous biomarker” value was 28.2 (28.5, 18) ng·h/mL; the “Cmax of endogenous biomarker” value is listed as 1.19 (1.24, 26) ng/mL; the “AUC0–16 ratio relative to baseline” value is reported as 1.25 (1.18 to 1.32). Further, in the data set with OATP1B1/1B3 [4] (setting [14]), the “AUC0–48 ratio relative to baseline” value was 1.01 (0.96 to 1.06) and the “Cmax ratio relative to baseline” value is on record as 2.05 (1.81 to 2.32). For the same compound, in the data set on OATP1B1/1B3 [4] (setting [15]), the “AUC0–16 of endogenous biomarker” value was 13.2 (13.3, 16) ng·h/mL; the “AUC0–48 of endogenous biomarker” value was 30.3 (30.6, 13) ng·h/mL; the “Cmax of endogenous biomarker” value is reported as 1.44 (1.48, 23) ng/mL; the “AUC0–16 ratio relative to baseline” value is reported as 1.39 (1.29 to 1.51). In addition, in the data set with OATP1B1/1B3 [4] (setting [15]), the “AUC0–48 ratio relative to baseline” value is recorded as 1.07 (1.02 to 1.13) and the “Cmax ratio relative to baseline” value is given as 2.44 (2.11 to 2.82). For the same compound, the baseline plasma concentration in the data set with OATP1B1/1B3 [4] (mean and SD, predose, all study periods) is 0.59 ± 0.09 ng/mL and 0.90 ± 0.14 nM.

As to `CC1=C(CCC(=O)O)c2cc3nc(cc4[nH]c(cc5[nH]c(cc1n2)c(C)c5CCC(=O)O)c(CCC(=O)O)c4C)C(CCC(=O)O)=C3C` [CP‐III], in the data set on OATP1B1/1B3 [4] (setting [13]), the “AUC0–16 of endogenous biomarker” value is 1.20 (1.22, 19) ng·h/mL; the “AUC0–48 of endogenous biomarker” value was 3.32 (3.44, 23) ng·h/mL; the “Cmax of endogenous biomarker” value is recorded as 0.104 (0.105, 16) ng/mL; the “AUC0–16 ratio relative to baseline” value is 0.94 (0.84 to 1.06). Moreover, in the data set on OATP1B1/1B3 [4] (setting [13]), the “AUC0–48 ratio relative to baseline” value is 0.86 (0.82 to 0.95) and the “Cmax ratio relative to baseline” value is reported as 1.31 (1.18 to 1.46). Besides, in the data set on OATP1B1/1B3 [4] (setting [14]), the “AUC0–16 of endogenous biomarker” value is on record as 1.07 (1.24, 73) ng·h/mL; the “AUC0–48 of endogenous biomarker” value is on record as 2.77 (3.44, 41) ng·h/mL; the “Cmax of endogenous biomarker” value is on record as 0.113 (0.116, 25) ng/mL; the “AUC0–16 ratio relative to baseline” value is 0.96 (0.85 to 1.08). Further, in the data set with OATP1B1/1B3 [4] (setting [14]), the “AUC0–48 ratio relative to baseline” value was 0.90 (0.80 to 1.01) and the “Cmax ratio relative to baseline” value is 1.34 (1.18 to 1.53). In the data set on OATP1B1/1B3 [4] (setting [15]), the “AUC0–16 of endogenous biomarker” value is listed as 1.23 (1.30, 36) ng·h/mL; the “AUC0–48 of endogenous biomarker” value is listed as 2.87 (3.23, 41) ng·h/mL; the “Cmax of endogenous biomarker” value was 0.115 (0.119, 26) ng/mL; the “AUC0–16 ratio relative to baseline” value was 1.01 (0.86 to 1.20). In addition, in the data set with OATP1B1/1B3 [4] (setting [15]), the “AUC0–48 ratio relative to baseline” value is 0.79 (0.60 to 1.03) and the “Cmax ratio relative to baseline” value is reported as 1.49 (1.24 to 1.78).

As usually defined, the half-life is the time needed for the level to fall by half in the phase considered. Usually AUC(0-t) stands for the area under the concentration-time curve up to a stated or last time point. A lower AUC(0-t) goes with low exposure. A word on the Cmax: it is the maximum level reached in the sampled fluid or tissue. One may read the IC50 as the concentration that gives 50% inhibition. Consider `CC(C)(C)[C@@H]1NC(=O)O[C@@H]2CCC[C@H]2OC/C=C/C(F)(F)c2nc3ccccc3nc2O[C@@H]2C[C@@H](C(=O)N[C@]3(C(=O)NS(=O)(=O)C4(C)CC4)C[C@H]3C(F)F)N(C2)C1=O` [GLE, glecaprevir], for which the “OATP1B3 R value” in the data set on OATP1B3 [5] is 2.2. Moreover, the “OATP1B1 R value” in the data set with OATP1B1 [6] is 5.5. For the same compound, in [7], the “fu,p (fraction of unbound inhibitor in plasma)” value was 0.025. In addition, in [8], the half-life result is recorded as “about 6 hours”. The “share of exposure observed in the first 16 hours postdose” value in data set [9] (across formulations) is given as 94–97%. Besides, the “exposures (Cmax, AUC0–16, AUC0–48) lower relative to reference formulation C” value is given as ~ 80% in data set [9] (formulation A, fasting) and about 26% in [9] (formulation B, fasting). The AUC(0-t) in data set [9] (setting [16]) came out at 344 ng·h/mL; in [9] (setting [17]), 1330 ng·h/mL; in data set [9] (setting [18]) it was 1800 ng·h/mL; in data set [9] (setting [19]), 367 ng·h/mL; in data set [9] (setting [20]), 1370 ng·h/mL; in data set [9] (setting [21]), 1850 ng·h/mL. The Cmax in data set [9] (setting [22]) came to 88.5 ng/mL; in data set [9] (setting [23]) it was 330 ng/mL; in [9] (setting [24]), 444 ng/mL. Also, the IC50 in the data set with OATP1B1 [10] (in vitro) is 17 nM; with OATP1B3 [11] it was 64 nM.

With `COC(=O)N[C@H](C(=O)N1CCC[C@H]1c1nc2cc([C@H]3CC[C@H](c4cc5nc([C@@H]6CCCN6C(=O)[C@@H](NC(=O)OC)[C@@H](C)OC)[nH]c5cc4F)N3c3cc(F)c(N4CCC(c5ccc(F)cc5)CC4)c(F)c3)c(F)cc2[nH]1)[C@@H](C)OC` [PIB, pibrentasvir], the “OATP1B1 R value” in the data set on OATP1B1 [6] is listed as 1.4. Also, the half-life in data set [8] is about 13 h. The “exposures lower relative to reference formulation C” value in data set [9] (formulations A and B, fasting) was 28–49%. For the same compound, the AUC(0-t) in data set [9] (setting [16]) amounted to 546 ng·h/mL; in data set [9] (setting [17]) it was 514 ng·h/mL; in [9] (setting [18]), 977 ng·h/mL; in data set [9] (setting [19]), 658 ng·h/mL; in data set [9] (setting [20]) it was 622 ng·h/mL; in data set [9] (setting [21]) it was 1170 ng·h/mL. Moreover, the Cmax was found to be 86.8 ng/mL in data set [9] (setting [22]), 83.7 ng/mL in [9] (setting [23]) and 163 ng/mL in data set [9] (setting [24]). For the same compound, in data set [12], the “RB (blood-to-plasma concentration ratio)” value was 0.62. The IC50 in the data set with OATP1B1 [10] (in the presence of 4% bovine serum albumin) was 1300 nM.
